In ChEMBL document CHEMBL4392827, “Tryptamine derivatives disarm colistin resistance in polymyxin-resistant gram-negative bacteria” (Bioorg Med Chem, 2019):

What follows are compounds tested on Acinetobacter baumannii (assay: Potentiation of colistin-induced antimicrobial activity against colistin-resistant Acinetobacter baumannii 4106 assessed as fold reduction in colistin MIC at 60 uM after 18 hrs by broth microdilution assay). Conditions: not given.
Type: functional
Procedure, shortened: (§1)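 Checkerboard-style resensitization following adapted CLSI broth microdilution. Bacteria were grown 4–6 h in CAMHB and subcultured to 5×10^5 CFU/mL. Adjuvant was added from DMSO stock and held constant while colistin was serially diluted in the dosed subculture. Plates were incubated stationary at 37°C for 18 h, then MICs were read. Fold reduction was taken relative to the colistin MIC without adjuvant.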

SMILES | fold change (FC)
O=C(NCCc1c[nH]cn1)c1cc(Br)c(Br)[nH]1 | 8
COc1ccc2[nH]cc(CCNC(=O)c3cc(Br)c(Br)[nH]3)c2c1 | 128
O=C(NCCc1c[nH]c2ccccc12)c1cc(I)c(I)[nH]1 | 128
O=C(NCCc1c[nH]c2ccccc12)c1cc(Br)c[nH]1 | 64
O=C(NCCc1c[nH]c2ccc(O)cc12)c1cc(Br)c(Br)[nH]1 | 4
O=C(NCCc1ccccn1)c1cc(Br)c(Br)[nH]1 | 0
O=C(NCc1ccccc1)c1cc(Br)c(Br)[nH]1 | 2
O=C(NCCc1csc2ccccc12)c1cc(Br)c(Br)[nH]1 | 32
O=C(NCCc1c[nH]c2ccccc12)c1cc(Cl)c[nH]1 | 16
O=C(NCc1c[nH]c2ccccc12)c1cc(I)c(I)[nH]1 | 0
O=C(NCCc1c[nH]c2ccccc12)c1cc(Cl)c(Cl)[nH]1 | 256
O=C(NCCc1c[nH]c2ccccc12)c1ccc(Br)o1 | 16
Cn1cc(CCNC(=O)c2cc(Br)c(Br)[nH]2)c2ccccc21 | 4
CCCCn1c(C(=O)NCCc2c[nH]c3ccccc23)cc(Br)c1Br | 16
O=C(NCCc1c[nH]c2ccccc12)c1cccc(Br)n1 | 16

Each compound was assayed on Klebsiella pneumoniae (assay: Potentiation of colistin-induced antimicrobial activity against colistin-resistant Klebsiella pneumoniae B9 assessed as fold reduction in colistin MIC at 60 uM after 18 hrs by broth microdilution assay). Conditions: not given.
Type: functional
Procedure, shortened: as §1

SMILES | fold change (FC)
O=C(NCCc1c[nH]cn1)c1cc(Br)c(Br)[nH]1 | 0
COc1ccc2[nH]cc(CCNC(=O)c3cc(Br)c(Br)[nH]3)c2c1 | 128
O=C(NCCc1c[nH]c2ccccc12)c1cc(I)c(I)[nH]1 | 2048
O=C(NCCc1c[nH]c2ccccc12)c1cc(Br)c[nH]1 | 128
O=C(NCCc1c[nH]c2ccc(O)cc12)c1cc(Br)c(Br)[nH]1 | 8
O=C(NCCc1ccccn1)c1cc(Br)c(Br)[nH]1 | 2
O=C(NCc1ccccc1)c1cc(Br)c(Br)[nH]1 | 2
O=C(NCCc1csc2ccccc12)c1cc(Br)c(Br)[nH]1 | 16
O=C(NCCc1c[nH]c2ccccc12)c1cc(Cl)c[nH]1 | 8
O=C(NCc1c[nH]c2ccccc12)c1cc(I)c(I)[nH]1 | 0
O=C(NCCc1c[nH]c2ccccc12)c1cc(Cl)c(Cl)[nH]1 | 1024
O=C(NCCc1c[nH]c2ccccc12)c1ccc(Br)o1 | 64
Cn1cc(CCNC(=O)c2cc(Br)c(Br)[nH]2)c2ccccc21 | 0
CCCCn1c(C(=O)NCCc2c[nH]c3ccccc23)cc(Br)c1Br | 16
O=C(NCCc1c[nH]c2ccccc12)c1cccc(Br)n1 | 1024

What follows are compounds tested on Acinetobacter baumannii (assay: Potentiation of colistin-induced antimicrobial activity against colistin-resistant Acinetobacter baumannii ATCC 17978 expressing mcr1 gene assessed as fold reduction in colistin MIC at 60 uM after 18 hrs by broth microdilution assay). Conditions: not given.
Type: functional
Procedure, shortened: as §1

SMILES | fold change (FC)
O=C(NCCc1c[nH]cn1)c1cc(Br)c(Br)[nH]1 | 0
COc1ccc2[nH]cc(CCNC(=O)c3cc(Br)c(Br)[nH]3)c2c1 | 8
O=C(NCCc1c[nH]c2ccccc12)c1cc(I)c(I)[nH]1 | 16
O=C(NCCc1c[nH]c2ccccc12)c1cc(Br)c[nH]1 | 16
O=C(NCCc1c[nH]c2ccc(O)cc12)c1cc(Br)c(Br)[nH]1 | 4
O=C(NCCc1ccccn1)c1cc(Br)c(Br)[nH]1 | 0
O=C(NCc1ccccc1)c1cc(Br)c(Br)[nH]1 | 0
O=C(NCCc1csc2ccccc12)c1cc(Br)c(Br)[nH]1 | 8
O=C(NCCc1c[nH]c2ccccc12)c1cc(Cl)c[nH]1 | 2
O=C(NCc1c[nH]c2ccccc12)c1cc(I)c(I)[nH]1 | 0
O=C(NCCc1c[nH]c2ccccc12)c1cc(Cl)c(Cl)[nH]1 | 32
O=C(NCCc1c[nH]c2ccccc12)c1ccc(Br)o1 | 2
Cn1cc(CCNC(=O)c2cc(Br)c(Br)[nH]2)c2ccccc21 | 0
CCCCn1c(C(=O)NCCc2c[nH]c3ccccc23)cc(Br)c1Br | 2

What follows are compounds tested on Escherichia coli (assay: Potentiation of colistin-induced antimicrobial activity against colistin-resistant Escherichia coli ATCC 25922 expressing mcr1 gene assessed as fold reduction in colistin MIC at 60 uM after 18 hrs by broth microdilution assay). Conditions: not given.
Type: functional
Procedure, shortened: as §1

SMILES | fold change (FC)
O=C(NCCc1c[nH]cn1)c1cc(Br)c(Br)[nH]1 | 0
COc1ccc2[nH]cc(CCNC(=O)c3cc(Br)c(Br)[nH]3)c2c1 | 2
O=C(NCCc1c[nH]c2ccccc12)c1cc(I)c(I)[nH]1 | 4
O=C(NCCc1c[nH]c2ccccc12)c1cc(Br)c[nH]1 | 2
O=C(NCCc1c[nH]c2ccc(O)cc12)c1cc(Br)c(Br)[nH]1 | 4
O=C(NCCc1ccccn1)c1cc(Br)c(Br)[nH]1 | 0
O=C(NCc1ccccc1)c1cc(Br)c(Br)[nH]1 | 0
O=C(NCCc1csc2ccccc12)c1cc(Br)c(Br)[nH]1 | 4
O=C(NCCc1c[nH]c2ccccc12)c1cc(Cl)c[nH]1 | 2
O=C(NCc1c[nH]c2ccccc12)c1cc(I)c(I)[nH]1 | 0
O=C(NCCc1c[nH]c2ccccc12)c1cc(Cl)c(Cl)[nH]1 | 8
O=C(NCCc1c[nH]c2ccccc12)c1ccc(Br)o1 | 0
Cn1cc(CCNC(=O)c2cc(Br)c(Br)[nH]2)c2ccccc21 | 0
CCCCn1c(C(=O)NCCc2c[nH]c3ccccc23)cc(Br)c1Br | 0

These compounds were tested on Acinetobacter baumannii (assay: Toxicity in Acinetobacter baumannii 4106 after 18 hrs by broth microdilution assay). Conditions: in vitro.
Type: organism-based
Procedure, shortened: (§2)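 Single-agent MIC per CLSI broth microdilution. Cells from a 4–6 h culture in cation-adjusted Mueller-Hinton broth adjusted to 5 ×10^5 CFU/mL. Compound (DMSO stock) added to 200 μM top concentration and twofold serially diluted six times, with an untreated control row. Plates sealed and incubated stationary at 37°C for 18 h before MIC read.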

SMILES | MIC [µM]
O=C(NCCc1c[nH]cn1)c1cc(Br)c(Br)[nH]1 | > 200
COc1ccc2[nH]cc(CCNC(=O)c3cc(Br)c(Br)[nH]3)c2c1 | > 200
O=C(NCCc1c[nH]c2ccc(O)cc12)c1cc(Br)c(Br)[nH]1 | > 200
O=C(NCCc1ccccn1)c1cc(Br)c(Br)[nH]1 | > 200
O=C(NCc1ccccc1)c1cc(Br)c(Br)[nH]1 | > 200
O=C(NCCc1csc2ccccc12)c1cc(Br)c(Br)[nH]1 | > 200
Cn1cc(CCNC(=O)c2cc(Br)c(Br)[nH]2)c2ccccc21 | > 200

Each compound was assayed on Klebsiella pneumoniae (assay: Toxicity in Klebsiella pneumoniae B9 after 18 hrs by broth microdilution assay). Conditions: not given.
Type: organism-based
Procedure, shortened: as §2

SMILES | MIC [µM]
O=C(NCCc1c[nH]cn1)c1cc(Br)c(Br)[nH]1 | > 200
COc1ccc2[nH]cc(CCNC(=O)c3cc(Br)c(Br)[nH]3)c2c1 | > 200
O=C(NCCc1c[nH]c2ccc(O)cc12)c1cc(Br)c(Br)[nH]1 | > 200
O=C(NCCc1ccccn1)c1cc(Br)c(Br)[nH]1 | > 200
O=C(NCc1ccccc1)c1cc(Br)c(Br)[nH]1 | > 200
O=C(NCCc1csc2ccccc12)c1cc(Br)c(Br)[nH]1 | > 200
Cn1cc(CCNC(=O)c2cc(Br)c(Br)[nH]2)c2ccccc21 | > 200

These compounds were tested on Acinetobacter baumannii (assay: Toxicity in Acinetobacter baumannii ATCC 17978 expressing mcr1 gene after 18 hrs by broth microdilution assay). Conditions: not given.
Type: organism-based
Procedure, shortened: as §2

SMILES | MIC [µM]
O=C(NCCc1c[nH]cn1)c1cc(Br)c(Br)[nH]1 | > 200
COc1ccc2[nH]cc(CCNC(=O)c3cc(Br)c(Br)[nH]3)c2c1 | > 200
O=C(NCCc1c[nH]c2ccc(O)cc12)c1cc(Br)c(Br)[nH]1 | > 200
O=C(NCCc1ccccn1)c1cc(Br)c(Br)[nH]1 | > 200
O=C(NCc1ccccc1)c1cc(Br)c(Br)[nH]1 | > 200
O=C(NCCc1csc2ccccc12)c1cc(Br)c(Br)[nH]1 | > 200
Cn1cc(CCNC(=O)c2cc(Br)c(Br)[nH]2)c2ccccc21 | > 200

What follows are compounds tested on Escherichia coli (assay: Toxicity in Escherichia coli ATCC 25922 after 18 hrs by broth microdilution assay). Conditions: in vitro.
Type: organism-based
Procedure, shortened: as §2

SMILES | MIC [µM]
O=C(NCCc1c[nH]cn1)c1cc(Br)c(Br)[nH]1 | > 200
COc1ccc2[nH]cc(CCNC(=O)c3cc(Br)c(Br)[nH]3)c2c1 | > 200
O=C(NCCc1c[nH]c2ccc(O)cc12)c1cc(Br)c(Br)[nH]1 | > 200
O=C(NCCc1ccccn1)c1cc(Br)c(Br)[nH]1 | > 200
O=C(NCc1ccccc1)c1cc(Br)c(Br)[nH]1 | > 200
O=C(NCCc1csc2ccccc12)c1cc(Br)c(Br)[nH]1 | > 200
Cn1cc(CCNC(=O)c2cc(Br)c(Br)[nH]2)c2ccccc21 | > 200

What follows are compounds tested on Acinetobacter baumannii (assay: Potentiation of colistin-induced antimicrobial activity against colistin-resistant Acinetobacter baumannii isolate 3941 assessed as fold reduction in colistin MIC at 60 uM after 18 hrs by broth microdilution assay). Conditions: not given.
Type: functional
Procedure, shortened: as §1

SMILES | fold change (FC)
O=C(NCCc1c[nH]c2ccccc12)c1cc(I)c(I)[nH]1 | 128
O=C(NCCc1c[nH]c2ccccc12)c1cccc(Br)n1 | 8

These compounds were tested on Acinetobacter baumannii (assay: Potentiation of colistin-induced antimicrobial activity against colistin-resistant Acinetobacter baumannii isolate 3942 assessed as fold reduction in colistin MIC at 60 uM after 18 hrs by broth microdilution assay). Conditions: not given.
Type: functional
Procedure, shortened: as §1

SMILES | fold change (FC)
O=C(NCCc1c[nH]c2ccccc12)c1cc(I)c(I)[nH]1 | 128
O=C(NCCc1c[nH]c2ccccc12)c1cccc(Br)n1 | 8

What follows are compounds tested on Acinetobacter baumannii (assay: Potentiation of colistin-induced antimicrobial activity against colistin-resistant Acinetobacter baumannii isolate 4112 assessed as fold reduction in colistin MIC at 60 uM after 18 hrs by broth microdilution assay). Conditions: not given.
Type: functional
Procedure, shortened: as §1

SMILES | fold change (FC)
O=C(NCCc1c[nH]c2ccccc12)c1cc(I)c(I)[nH]1 | 128
O=C(NCCc1c[nH]c2ccccc12)c1cccc(Br)n1 | 8

These compounds were tested on Klebsiella pneumoniae (assay: Potentiation of colistin-induced antimicrobial activity against colistin-resistant Klebsiella pneumoniae isolate A5 assessed as fold reduction in colistin MIC at 60 uM after 18 hrs by broth microdilution assay). Conditions: not given.
Type: functional
Procedure, shortened: as §1

SMILES | fold change (FC)
O=C(NCCc1c[nH]c2ccccc12)c1cc(I)c(I)[nH]1 | 256
O=C(NCCc1c[nH]c2ccccc12)c1cccc(Br)n1 | 0

These compounds were tested on Klebsiella pneumoniae (assay: Potentiation of colistin-induced antimicrobial activity against colistin-resistant Klebsiella pneumoniae isolate C3 assessed as fold reduction in colistin MIC at 60 uM after 18 hrs by broth microdilution assay). Conditions: not given.
Type: functional
Procedure, shortened: as §1

SMILES | fold change (FC)
O=C(NCCc1c[nH]c2ccccc12)c1cc(I)c(I)[nH]1 | 512
O=C(NCCc1c[nH]c2ccccc12)c1cccc(Br)n1 | 512

What follows are compounds tested on Acinetobacter baumannii (assay: Potentiation of colistin-induced antimicrobial activity against colistin-sensitive Acinetobacter baumannii 5075 assessed as fold reduction in colistin MIC at 60 uM after 18 hrs by broth microdilution assay). Conditions: not given.
Type: functional
Procedure, shortened: (§3)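 Bacteria grown 4–6 h in cation-adjusted Mueller-Hinton broth and diluted to 5 ×10^5 CFU/mL. Adjuvant from DMSO stock held at fixed 60 μM while colistin is twofold serially diluted in the same adjuvant-dosed broth. Plates sealed and kept stationary at 37°C for 18 h. Colistin MIC read and fold reduction taken relative to colistin alone.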

SMILES | fold change (FC)
O=C(NCCc1c[nH]c2ccccc12)c1cc(I)c(I)[nH]1 | 2
O=C(NCCc1c[nH]c2ccccc12)c1cccc(Br)n1 | 0

The compounds below were run on Acinetobacter baumannii (assay: Potentiation of colistin-induced antimicrobial activity against Acinetobacter baumannii ATCC 17978 assessed as fold reduction in colistin MIC at 60 uM after 18 hrs by broth microdilution assay). Conditions: not given.
Type: functional
Procedure, shortened: as §3

SMILES | fold change (FC)
O=C(NCCc1c[nH]c2ccccc12)c1cc(I)c(I)[nH]1 | 2
O=C(NCCc1c[nH]c2ccccc12)c1cccc(Br)n1 | 2

What follows are compounds tested on Escherichia coli (assay: Potentiation of colistin-induced antimicrobial activity against Escherichia coli ATCC 25922 assessed as fold reduction in colistin MIC at 60 uM after 18 hrs by broth microdilution assay). Conditions: not given.
Type: functional
Procedure, shortened: as §3

SMILES | fold change (FC)
O=C(NCCc1c[nH]c2ccccc12)c1cc(I)c(I)[nH]1 | 2
O=C(NCCc1c[nH]c2ccccc12)c1cccc(Br)n1 | 2

These compounds were tested on Klebsiella pneumoniae (assay: Potentiation of colistin-induced antimicrobial activity against Klebsiella pneumoniae ATCC BAA-2146 expressing NDM1 gene assessed as fold reduction in colistin MIC at 60 uM after 18 hrs by broth microdilution assay). Conditions: not given.
Type: functional
Procedure, shortened: as §3

SMILES | fold change (FC)
O=C(NCCc1c[nH]c2ccccc12)c1cc(I)c(I)[nH]1 | 2
O=C(NCCc1c[nH]c2ccccc12)c1cccc(Br)n1 | 2
